The data set is described as follows: Toxicity liver stage against HepG2, at 10uM. More on the design: test concentration 10 uM, cell line HepG2-A16-CD81EGFP. The format is cell-based. To be noted: human, HepG2-A16-CD81EGFP cells; read-out: INHIBITION
A digest of the protocol: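 Uninfected HepG2-A16-CD81EGFP cells, 3 × 10^3 per well, 1536-well, plated on prespotted compound at 10 μM final, parasite-free screening media added to match infected plates; puromycin 10 μM positive, DMSO 0.5% negative; run in parallel with 48 h PbLuc assay at 37 °C, 5% CO2; viability by CellTiter-Glo luminescence, normalized to controls.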
For `CCn1ncc2c(C(F)(F)F)cc(-c3ccn(C)n3)nc21`, the cytotoxicity at 10 µM was 4.75%.
For `Cc1cn(CC(=O)NCC(=O)NC2CC2)c2ccccc12` the value was -0.966%; for `Cc1ccc(OCCC(=O)N2CCN(c3cnccn3)CC2)cc1C`, -12.2%; for `Cn1c(C(F)(F)F)nn(CCNC(=O)CSCc2ccccc2)c1=O`, -24%.
The same measure for `Cc1nc2c(c(NC(C)C)n1)CCN(C1CCOCC1)CC2`: 9.26%; for `CC1CN(CC(=O)NCc2ccccc2)CCN1Cc1nccn1C` (stereo unspecified): -16.2%; for `Cc1nn(CC(=O)N2CCC(Nc3cccnn3)CC2)c(C)c1Cl`: -12%.
The same measure for `COc1ccccc1CNCCc1cccc(C(N)=O)c1`: 3.65%; for `O=C(c1ccc(F)cc1F)N1C[C@@H]2CC[C@H]1CN(Cc1ccccc1)C2`: 5.04%; for `CC(CC(=O)NS(=O)(=O)c1ccc2c(c1)OCCO2)c1ccc(F)cc1` (stereo unspecified): -31.6%.
`CCc1nc(C)c(-c2nccn2CC2CC(=O)N(CC)C2)[nH]1` (stereo unspecified): the cytotoxicity at 10 µM worked out at 0.361%.
`O=C(N1CCOCC1)N1CCN(c2ccc(Cl)nn2)C(=O)C1`: the cytotoxicity at 10 µM is 8.57%.
`CC(C)(NS(C)(=O)=O)c1nc(-c2cccc(Cl)c2)no1`: the cytotoxicity at 10 µM stood at 2.31%.
On to `O=C([C@H]1CC[C@@H]2[C@@H](CCN2C2CCCCC2)O1)N1CCOCC1`, for which the cytotoxicity at 10 µM is 7.19%.
For `CCC1CN(CC(=O)N2CCC2)CCN1CCOC` (stereo unspecified) the value was -9.78%; for `CCCOc1ccc(CCC(=O)Nc2nonc2C)cc1`, -7.24%; for `COC(=O)N1CCC(Nc2cccc(F)c2C(C)=O)CC1`, 12.7%.
On to `CC(=O)N1CCN(C(=O)NCCCc2cn[nH]c2C)CC1`, for which the cytotoxicity at 10 µM came to 12.1%.
The same measure for `O=C1C[C@H]2[C@@H](CCN2C(=O)Cc2cccs2)N1CC1CC1`: 3.2%; for `COCc1cc(CNc2cnn(CC(F)F)c2)ccc1OC`: -7.58%.
In the case of `O=C(CN1CCc2ccccc2C1)NCc1ccco1`, the cytotoxicity at 10 µM was determined as 6.32%.
As to `CCOC1COC2(CCN(Cc3ccc(C)c(C)c3)CC2)C1` (stereo unspecified), the cytotoxicity at 10 µM is -11.2%.
On to `CC(=O)N1CCN(C(=O)CCCc2nnc(-c3ccccc3)o2)CC1`, for which the cytotoxicity at 10 µM is -12.5%.
`CC(C)Cc1noc(CN2CCN(CCO)CC2)n1`: the cytotoxicity at 10 µM was -1.22%.
In the case of `Cc1cc(C(=O)N2CCc3c(ncn3CCc3ccccc3)C2)on1`, the cytotoxicity at 10 µM was -3.58%.
For the compound `CCCOc1ccc(CNC(=O)N2CCC(C(N)=O)C2)cc1` (stereo unspecified), the cytotoxicity at 10 µM was -5.87%.
As for `O=C(c1cc(-n2cccn2)ccn1)N1CCOc2ncccc21`, the cytotoxicity at 10 µM was -0.554%.
The same measure for `CCc1cc(C(=O)N2CCC(C3CCN(c4ncccn4)CC3)C2)on1` (stereo unspecified): 2.25%; for `CC(C)c1nc(CN(C)C(=O)c2cn3ccsc3n2)cs1`: 8.35%; for `Cc1cc(C(=O)N(C)C)c2c(Br)cccc2n1`: -6.4%.
Consider `CN(C)c1cc2c(nn1)CCN(C(=O)Cc1ccc3c(c1)CCO3)C2`, for which the cytotoxicity at 10 µM is 5.71%.
Turning to `COc1ccc(-n2ncc3c2NC(=O)CSC3CC(C)C)cc1` (stereo unspecified), the cytotoxicity at 10 µM is -0.418%.
Consider `OC(CN1CCN(CC2CCCCC2)CC1)c1ccccc1` (stereo unspecified), for which the cytotoxicity at 10 µM is 1.53%.
`Cc1nnn2c1COCC(CNC(=O)c1ccnnc1)C2` (stereo unspecified): the cytotoxicity at 10 µM was -1.35%.
Take `O=C([C@@H]1COC[C@H]2CN(CC3CC3)C[C@H]21)N1CCC(F)CC1`: the cytotoxicity at 10 µM stood at 9.29%.
For the compound `CCC(C)(C)NCc1nc(C(C)(C)NC(=O)OC(C)(C)C)no1`, the cytotoxicity at 10 µM turned out to be 2.35%.
`CCS(=O)(=O)N1CCC2(CC(=O)N(c3ccc4c(c3)OCO4)C2)C1` (stereo unspecified): the cytotoxicity at 10 µM came to 9.17%.
In the case of `CN1CCC(CNC(=O)c2ccc(O)nc2)c2ccccc21` (stereo unspecified), the cytotoxicity at 10 µM was determined as 13.9%.
As for `Cc1nnsc1C(=O)N1CCCC(n2nnc3cc(F)ccc32)C1` (stereo unspecified), the cytotoxicity at 10 µM stood at 3.49%.
With `Cc1ccc(C(=O)N2CCN(C(=O)NC(C)Cn3ccnc3)CC2)o1` (stereo unspecified), the cytotoxicity at 10 µM was -1.47%.
For the compound `Cc1cc(C)n(C2CCCN(C(=O)c3cn4cccnc4n3)C2)n1` (stereo unspecified), the cytotoxicity at 10 µM is -4.62%.
For the compound `CCc1cnc(CN(C)C2CCN(CCn3cc(C#N)cn3)C2)o1` (stereo unspecified), the cytotoxicity at 10 µM is -8.99%.
As to `CCOCc1ccccc1NC(=O)NCC(c1cnn(C)c1)N(C)C` (stereo unspecified), the cytotoxicity at 10 µM is 3.96%.
As for `COc1cc(C(=O)N(Cc2cnn(C)c2)C(C)C)ccc1C`, the cytotoxicity at 10 µM is -3.14%.
For `Cc1noc(C2CCCN(C(=O)c3ccc(Br)o3)C2)n1` (stereo unspecified) the value was 1.73%; for `COc1cc(N2CCC3(CC2)CC(N2CCOCC2)CO3)ncn1` (stereo unspecified), 3.44%.
For `COc1ccc(CNC(Cc2cccs2)c2nc(C)c(C)s2)cc1OC` (stereo unspecified), the cytotoxicity at 10 µM was -3.32%.
In the case of `CCCn1nccc1NC(=O)CN1CCC[C@H]1CO`, the cytotoxicity at 10 µM is -1.8%.
For `Cc1nc(COC[C@H]2CC[C@H]3NCC[C@H]3O2)cs1` the value was -5.64%; for `COCCOC(=O)N1CC2=CC(C)(C)COc3ccc(OC)c(c32)C1`, 1.22%.
In the case of `Cc1cc(NCCO)nc(N2CCN(C)CC2)c1C#N`, the cytotoxicity at 10 µM was -17.4%.
Take `CC(C)NC(=O)c1ccc2c(c1)C1(CCN(C(C)C)CC1)C(=O)N2`: the cytotoxicity at 10 µM is -7.47%.
As to `CCc1nc(CN(C)C(=O)C2CC(=O)N(c3cccc(O)c3)C2)no1` (stereo unspecified), the cytotoxicity at 10 µM was -10.2%.
On to `OCCn1cc(CN2CCN(CCOc3ccc(F)cc3)CC2)cn1`, for which the cytotoxicity at 10 µM was -11.1%.
On to `CCOc1ccccc1CSc1nnc(CC2CCS(=O)(=O)C2)n1C` (stereo unspecified), for which the cytotoxicity at 10 µM amounted to 10.7%.
For `CC(C)C(=O)N1CCN(Cc2ccccn2)CC2(CC(=O)N(C)C2)C1` (stereo unspecified), the cytotoxicity at 10 µM was found to be 0.0515%.
The same measure for `CSc1ccc(C(=O)N2CC(=O)N(Cc3cccs3)CC(O)C2)cc1` (stereo unspecified): 2.31%.
For `COc1c(NC(=O)N(C)CCOc2ccccc2)c(C)nn1C` the value was 19.2%; for `CCCN1Cc2ccccc2CC1C(=O)NC` (stereo unspecified), -5.74%; for `Cc1cc(C(=O)N2CC[C@@H]3CN(c4ncccn4)CCO[C@@H]3C2)c(C)o1`, 3.52%.
On to `O=C(Nc1ccccc1)N1CCC(n2cc3[nH]cccc-3c2=O)CC1`, for which the cytotoxicity at 10 µM is -3.73%.
Regarding `CCC(=O)NCC(c1ccc(SC)cc1)N1CCc2sccc2C1` (stereo unspecified), the cytotoxicity at 10 µM was 4.05%.
With `CN(Cc1ccccc1O)CC1CCCN(CCc2ccc(Cl)cc2)C1` (stereo unspecified), the cytotoxicity at 10 µM was -10.1%.
Regarding `COc1ncc(C(F)(F)F)c(C(=O)O)c1Cl`, the cytotoxicity at 10 µM came out at 16.7%.
In the case of `O=C(Cn1cccn1)Nc1ccc(N2CCCCC2)cc1`, the cytotoxicity at 10 µM was 0.955%.
For `CCN(C)c1ncc2c(c1C(=O)O)CCN(C1CCOC1)C2` (stereo unspecified) the value was 11.5%.
For `O=c1c(NCCNCCO)c(N2CCN(c3ccc(F)cc3)CC2)c1=O` the value was -5.46%; for `Cc1cccc(C(=O)N2C[C@@H](C)[C@@]3(CCN(c4ccsc4)C3=O)C2)n1`, -78.9%.
Consider `CCc1nc2n(n1)CC(NCC(=O)Nc1cc(C(C)(C)C)no1)CC2` (stereo unspecified), for which the cytotoxicity at 10 µM was -9.26%.
For `Cc1cc(Nc2ccc(F)cn2)cc(C2CCCN2)n1` (stereo unspecified) the value was 0.0453%.
For `CC(=O)c1cccc(OCC(=O)NS(=O)(=O)c2ccc(Br)s2)c1`, the cytotoxicity at 10 µM is -19.4%.
The same measure for `CSc1ccc(NC(=O)NCC(O)C(C)C)cc1F` (stereo unspecified): 6.93%; for `OCCN1CCN(Cc2coc(-c3ccccc3Cl)n2)CC1`: -7.57%.
With `Cc1cccnc1NCCNC(=O)C1CCN(Cc2ccco2)CC1`, the cytotoxicity at 10 µM is -2.51%.
`CC(C)Cc1nc(CNCc2cccc(N3CCCC3=O)c2)no1`: the cytotoxicity at 10 µM was 0.753%.
On to `N#Cc1ccc(C(=O)N2CC(c3nc(-c4ncccn4)no3)C2)cc1`, for which the cytotoxicity at 10 µM is -0.713%.
Regarding `Cc1cc(C2CCCN(C(=O)c3ccc(C)[nH]c3=O)C2)n[nH]1` (stereo unspecified), the cytotoxicity at 10 µM is -5.65%.
For `COCC1(NC(=O)Nc2nc(C)ns2)CCCC1` the value was 0.512%; for `COCCN1CCC(c2nc3c([nH]2)CC(C)(C)CNC3=O)CC1`, -3.13%.
For `CN1CCOC(CNC(=O)CCc2cc(F)ccc2F)C1` (stereo unspecified), the cytotoxicity at 10 µM turned out to be 2.32%.
For `CCCn1nnnc1CN1Cc2ccccc2CC1c1nnc(C)o1` (stereo unspecified) the value was 9.52%; for `CS(=O)(=O)CCSCc1cccc2cccnc12`, -6.64%; for `CCN1CC(C(=O)NCCOc2ccc3c(c2)OCO3)CC1=O` (stereo unspecified), -2.34%.
For `O=C(Nc1ccc(OCc2cccc(F)c2)c(F)c1)C1COCCO1` (stereo unspecified) the value was 74.4%.
Take `Cc1cnn(-c2ccc(C(=O)N3CCCC(n4ccnc4C)C3)cc2)c1` (stereo unspecified): the cytotoxicity at 10 µM was -9.99%.
As to `CCS(=O)(=O)c1ccc2c(c1)OCCO2`, the cytotoxicity at 10 µM was -1.38%.
On to `CNC(=O)C1CCN(C(=O)c2coc(COc3ccc(OC)cc3)n2)C1` (stereo unspecified), for which the cytotoxicity at 10 µM is -1.74%.
Take `Cc1cc(CN2CCN(C(=O)c3sccc3C3CC3)CC2)on1`: the cytotoxicity at 10 µM came out at 4.69%.
On to `Cc1ccc([C@]2(O)CC[C@H]3CN(Cc4cc(C)c(O)c(C)c4)C[C@H]32)nc1`, for which the cytotoxicity at 10 µM was -6.72%.
For `O=S(=O)(c1cccnc1)N1CCN(CCn2ccnc2)CC1` the value was -31.2%; for `CCN(Cc1nc(COC)no1)C(=O)CCn1c(C)cc2ccccc21`, -0.0679%.
For `Cc1cnc(C(=O)N2C[C@H]3CN(Cc4cccnc4)C[C@H]3C2)cn1` the value was 2.4%; for `COCc1ccc(C(=O)N2CCC(Oc3ccccc3OC)CC2)s1`, 5.79%; for `NC(=O)C1CCN(c2nccc(-c3c[nH]nc3C3CCCCC3)n2)CC1`, -10.6%.
Consider `Cn1nc(C2CCCN(Cc3cc(F)cc(F)c3)C2)c2nccnc21` (stereo unspecified), for which the cytotoxicity at 10 µM was -16.3%.
Regarding `CO[C@H]1CCN(C2CCOCC2)C[C@@H]1Cc1ccccc1`, the cytotoxicity at 10 µM turned out to be 3.11%.
